Activity calls are given as the source filed them. The calls are words filed in the database; no cut-off is given here.
Key:
Plasmodium falciparum [1] = test: Antiplasmodial activity against multidrug-resistant Plasmodium falciparum K1 infected in human erythrocytes after 48 hrs by [3H]-hypoxanthine incorporation assay; format: functional, organism-based
Outline: (§1)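 Modified [3H]-hypoxanthine incorporation assay against P. falciparum NF54 (sensitive) and K1 (multidrug-resistant). Values are means of ≥2 or ≥3 independent experiments. The resistance index is the K1 IC50 divided by the NF54 IC50.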

Plasmodium falciparum [2] = test: Antiplasmodial activity against chloroquine-sensitive Plasmodium falciparum NF54 infected in human erythrocytes after 48 hrs by [3H]-hypoxanthine incorporation assay; format: functional, organism-based; outline: as §1
[3] = Inhibition of beta haematin formation at 1000 uM after 5 to 6 hrs by pyridine-ferrichrome method; format: physicochemical
Outline: (§2)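 Modified β-haematin inhibition assay. Compounds from DMSO stocks, 0–1000 µM final, in duplicate. NP-40 added (30.55 µM). Haematin suspension added to give 0.5 M acetate pH 4.8 and 100 µM haematin, then incubated 5–6 h at 37 °C. Free haeme detected with pyridine/H2O/acetone/0.2 M HEPES pH 7.4 reagent (final pyridine ~5% v/v) plus acetone, and absorbance read.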

Plasmodium falciparum [4] = test: Antiplasmodial activity against Plasmodium falciparum W2 infected in human erythrocytes after 48 hrs by [3H]-hypoxanthine incorporation assay; format: functional, organism-based
Plasmodium falciparum [5] = test: Resistance index, ratio of IC50 for multidrug-resistant Plasmodium falciparum K1 to IC50 for Plasmodium falciparum W2; format: functional
Plasmodium falciparum [6] = test: Resistance index, ratio of IC50 for multidrug-resistant Plasmodium falciparum K1 to IC50 for chloroquine-sensitive Plasmodium falciparum NF54; format: functional; outline: as §1
CHO = test: Cytotoxicity against CHO cells by MTT assay; format: cell-based; details: Cricetulus griseus
Outline: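 CHO cells, MTT assay. Stocks 20 mg/mL in DMSO, diluted in complete medium; undissolved samples tested as suspensions. Emetine served as reference (10-fold dilutions, 6 concentrations, lowest 0.001 µg/mL). IC50 derived from full dose–response curves by non-linear fitting.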

[7] = Selectivity index, ratio of IC50 for CHO cells to IC50 for chloroquine-sensitive Plasmodium falciparum NF54; format: toxicity, cell-based; details: hamster, read-out: Ratio IC50
[8] = Inhibition of beta haematin formation after 5 to 6 hrs by pyridine-ferrichrome method; format: physicochemical; outline: as §2
Plasmodium berghei [9] = test: Antimalarial activity against GFP-transfected Plasmodium berghei ANKA infected in mouse assessed as reduction in parasitemia at 50 mg/kg, po qd administered for 4 days measured on day 4 post last dose by flow cytometric analysis relative to control; format: functional; parameters: scale not given: the % may be the effect or the level left
Plasmodium berghei [10] = test: Antimalarial activity against GFP-transfected Plasmodium berghei ANKA infected in mouse assessed as reduction in parasitemia at 10 mg/kg, po qd administered for 4 days measured on day 4 post last dose by flow cytometric analysis relative to control; format: functional; parameters: scale not given: the % may be the effect or the level left
Plasmodium berghei [11] = test: Antimalarial activity against GFP-transfected Plasmodium berghei ANKA infected in mouse assessed as mean survival days at 50 mg/kg, po qd administered for 4 days; format: functional
Outline: (§3)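 Mice (n = 3) infected with GFP-transfected P. berghei ANKA. Compound given orally, dissolved in a vehicle containing ethanol and diluted 10× with water. Multi-dose arms were dosed once daily on four consecutive days (4, 24, 48, 72 h post-infection). Parasitaemia was measured by flow cytometry, detection limit 0.1%. Activity is % reduction relative to controls. Survival was followed for 30 days.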

Plasmodium berghei [12] = test: Antimalarial activity against GFP-transfected Plasmodium berghei ANKA infected in mouse assessed as mean survival days at 10 mg/kg, po qd administered for 4 days; format: functional; outline: as §3
[13] = Lipophilicity, log P of the compound; format: physicochemical; details: octanol/water
[14] = Metabolic stability in human liver microsomes assessed as compound remaining at […] after 30 mins by HPLC-MS/MS analysis in presence of NADPH; format: ADME; details: read-out: Stability
[15] = Metabolic stability in BALB/c mouse liver microsomes assessed as compound remaining at […] after 30 mins by HPLC-MS/MS analysis in presence of NADPH; format: ADME; details: read-out: Stability
Plasmodium berghei [16] = test: Antimalarial activity against GFP-transfected Plasmodium berghei ANKA infected in mouse assessed as reduction in parasitemia at 50 mg/kg, po by flow cytometric analysis relative to control; format: functional; parameters: scale not given: the % may be the effect or the level left
Plasmodium berghei [17] = test: Antimalarial activity against GFP-transfected Plasmodium berghei ANKA infected in mouse assessed as mean survival days at 50 mg/kg, po; format: functional; outline: as §3
[18] = Stability of the compound by potassium cyanide trapping method; format: physicochemical
[19] = Stability of the compound by methoxylamine trapping method; format: physicochemical
[20] = Elimination half life in C57Bl/6 mouse at 20 mg/kg, po; format: ADME, organism-based; details: in vivo, read-out: beta t1/2 (converted)
Outline: (§4)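 C57Bl/6 mice, n = 3 per route. IV group dosed 5 mg/kg in DMSO, PEG, EtOH, PPG (2:6:1:7, v/v); tail-tip blood (20 µL) at 0.08, 0.5, 1, 3, 7 and 24 h. Oral group received a single 20 mg/kg gavage as a suspension in 0.5% HPMC in water; blood at 0.5, 1, 3, 5 and 24 h. Whole-blood LC–MS/MS (10–5000 ng/mL) after methanol protein precipitation; non-compartmental analysis.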

[21] = Elimination half life in C57Bl/6 mouse at 5 mg/kg, iv; format: ADME, organism-based; details: in vivo, read-out: beta t1/2 (converted); outline: as §4
[22] = Tmax in C57Bl/6 mouse at 20 mg/kg, po; format: ADME, organism-based; details: in vivo; outline: as §4
[23] = Cmax in C57Bl/6 mouse at 20 mg/kg, po; format: ADME, organism-based; parameters: dose 20 mg/kg, route oral; details: in vivo; outline: as §4
[24] = Cmax in C57Bl/6 mouse at 5 mg/kg, iv; format: ADME, organism-based; parameters: dose 5 mg/kg, route intravenous; details: in vivo; outline: as §4
[25] = Volume of distribution in C57Bl/6 mouse at 5 mg/kg, iv; format: ADME, organism-based; details: in vivo; outline: as §4
[26] = Total clearance in C57Bl/6 mouse at 5 mg/kg, iv; format: ADME, organism-based; details: in vivo; outline: as §4
Mus musculus [27] = test: AUC in C57Bl/6 mouse at 20 mg/kg, po; format: ADME, organism-based; details: in vivo; outline: as §4
Mus musculus [28] = test: AUC in C57Bl/6 mouse at 5 mg/kg, iv; format: ADME, organism-based; details: in vivo; outline: as §4
[29] = Oral bioavailability in C57Bl/6 mouse at 20 mg/kg; format: ADME, organism-based; details: in vivo; outline: as §4
Plasmodium berghei [30] = test: Antimalarial activity against GFP-transfected Plasmodium berghei ANKA infected in mouse assessed as cure rate at 50 mg/kg, po qd administered for 4 days measured over 30 days; format: functional, organism-based

SMILES	IC50 (Plasmodium falciparum [1]) [µM]	IC50 (Plasmodium falciparum [2]) [µM]	inhibition (INH) [3]	Ratio IC50 (Plasmodium falciparum [6])	IC50 (CHO) [µM]	selectivity ratio [7]	IC50 [8] [µM]	logP [13]	remaining at 0.5 h [14] [%]	remaining at 0.5 h [15] [%]	further results
CN(C)CCCNc1nc2cc([N+](=O)[O-])ccc2o1	11	> 20	Not Active	–	–	–	–	–	–	–	–
O=[N+]([O-])c1ccc2oc(N3CCN(c4ccccc4)CC3)nc2c1	> 20	> 20	Not Active	–	–	–	–	–	–	–	–
CCN(CC)Cc1cc(Nc2ccnc3cc(Cl)ccc23)ccc1O [AMODIAQUINE]	0.008	0.004	–	2.5	147	36800	43.5	–	–	–	IC50 (Plasmodium falciparum [4]): 0.005 µM; Ratio IC50 (Plasmodium falciparum [5]): 1.6; Activity (Plasmodium berghei [9]): 99.9%; Activity (Plasmodium berghei [10]): 100%; MSD (Plasmodium berghei [11]): >30 days; MSD (Plasmodium berghei [12]): >30 days
CCN(CC)c1nc2cc([N+](=O)[O-])ccc2o1	> 20	> 20	Not Active	–	–	–	–	–	–	–	–
Clc1ccc2oc(N3CCN(c4ccccc4)CC3)nc2c1	> 20	> 20	Not Active	–	–	–	–	–	–	–	–
CN(C)CCNc1nc2cc(Nc3ccnc4cc(Cl)ccc34)ccc2o1	0.042	0.012	–	3.5	7.59	633	363	3.38	> 99	> 99	Activity (Plasmodium berghei [9]): 99.8%; Activity (Plasmodium berghei [16]): 99.5%; Activity (Plasmodium berghei [10]): 99.9%; MSD (Plasmodium berghei [11]): 29.3 days; MSD (Plasmodium berghei [17]): 13.7 days; MSD (Plasmodium berghei [12]): 24 days
O=[N+]([O-])c1ccc2oc(NCc3ccccn3)nc2c1	> 20	> 20	Not Active	–	–	–	–	–	–	–	–
Clc1ccc2c(Nc3ccc4[nH]c(NCCN5CCOCC5)nc4c3)ccnc2c1	0.742	–	–	–	–	–	–	–	–	–	IC50 (Plasmodium falciparum [4]): 0.189 µM; Ratio IC50 (Plasmodium falciparum [5]): 3.93
CCNc1nc2cc(Nc3ccnc4cc(Cl)ccc34)ccc2o1	–	0.466	–	2.15	–	–	80.2	3.75	81	1	Stability [18]: Unstable; Stability [19]: Unstable; Ratio IC50 (Plasmodium falciparum [5]): 1.88
O=[N+]([O-])c1ccc2oc(NCCc3ccccn3)nc2c1	> 20	> 20	Not Active	–	–	–	–	–	–	–	–
Clc1ccc2c(Nc3ccc4oc(NCCCN5CCCCC5)nc4c3)ccnc2c1	0.039	0.01	–	3.9	10.6	1060	105	4.16	70	49	half-life [20]: 10.9 h; half-life [21]: 10 h; Tmax [22]: 2.9 h; Cmax [23]: 1.01 µM; Cmax [24]: 2.74 µM; Vd [25]: 24.5 L/kg; clearance [26]: 1.7 L/h/kg; AUC (Mus musculus [27]): 1020 (umol/L).min; AUC (Mus musculus [28]): 454 (umol/L).min; bioavailability [29]: 56%; Activity (Plasmodium berghei [9]): 99.8%; Activity (Plasmodium berghei [16]): 99.5%; Activity (Plasmodium berghei [10]): 99.8%; MSD (Plasmodium berghei [11]): >30 days; MSD (Plasmodium berghei [17]): 14 days; MSD (Plasmodium berghei [12]): 15.7 days; Activity (Plasmodium berghei [30]): Active
Clc1cccc(N2CCN(c3nc4cc(Nc5ccnc6cc(Cl)ccc56)ccc4o3)CC2)c1	0.412	0.202	–	2.04	172	852	24.7	6.57	36	> 99	–

— ChEMBL document CHEMBL3603782, “Antimalarial benzoheterocyclic 4-aminoquinolines: Structure-activity relationship, in vivo evaluation, mechanistic and bioactivation studies” (Bioorg Med Chem, 2015)
